Assay results from ChEMBL document CHEMBL4261586, “Conjugation of a 5-nitrofuran-2-oyl moiety to aminoalkylimidazoles produces non-toxic nitrofurans that are efficacious in vitro and in vivo against multidrug-resistant Mycobacterium tuberculosis” (Eur J Med Chem, 2018).
In brackets after ≈: the same amount, converted by molar mass.

Assays:
Assay type in all cases: functional
[1] = tested on: Mycobacterium tuberculosis; assay: Antimycobacterial activity against multidrug-resistant Mycobacterium tuberculosis 7106 harboring rpoB S531L/katG S315T mutation after 7 days by resazurin microtitre plate assay
Method in brief: (§1)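 REMA in Middlebrook 7H9 with OADC. Three-week culture vortexed with glass beads, adjusted to 1.0 McFarland (about 3×10⁸ bacteria/mL) and diluted 20-fold. Final concentrations 1.6–200 via 2-fold dilutions; growth control plus 1% ([…] diluted) control. 7 days at 35 °C, then 0.01% resazurin for 18 h; fluorescence ex 520/em 590 nm. MIC taken where fluorescence plateaued or matched the 1% control (t-test).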

[2] = tested on: Mycobacterium tuberculosis; assay: Antimycobacterial activity against multidrug-resistant Mycobacterium tuberculosis 5023 harboring rpoB S531L/katG S315T mutation mutation after 7 days by resazurin microtitre plate assay; method in brief: as §1
[3] = tested on: Mycobacterium tuberculosis; assay: Antimycobacterial activity against multidrug-resistant Mycobacterium tuberculosis 2712 harboring rpoB S531L/katG I335V/ahpC T10 mutation after 7 days by resazurin microtitre plate assay; method in brief: as §1
[4] = tested on: Mycobacterium tuberculosis; assay: (§2) Antitubercular activity against multidrug-resistant Mycobacterium tuberculosis 2712 infected in C57BL/6 mouse assessed as colony forming units per lung mass units at 28 mg/kg, po administered via gavage over 42 days (excluding weekends) cotreated with prothionamide, levofloxacin and p-aminosalicylic acid (reference value: 85.7 +/- 5.3 x 10^3)
[5] = tested on: Mycobacterium tuberculosis; assay: as §2, with “tubercular foci index” for “colony forming units per lung mass units”, “3.46” for “85.7”, “0.09)” for “5.3 x 10^3)”
[6] = tested on: Mycobacterium tuberculosis; assay: as §2, with “as” for “as colony forming units per”, “index” for “units”, “1.81” for “85.7”, “0.12)” for “5.3 x 10^3)”

SMILES	MIC [1]	MIC [2]	MIC [3]	Activity [4]	Activity_index [5]	Activity_index [6]
Cc1cnc(C)n1C1CCN(C(=O)c2ccc([N+](=O)[O-])o2)C1 (stereo not drawn)	12.5 µg/mL (≈ 41.1 µM)	25 µg/mL (≈ 82.2 µM)	25 µg/mL (≈ 82.2 µM)	–	–	–
Cc1cnc(-c2ccccc2)n1CC1CCN(C(=O)c2ccc([N+](=O)[O-])o2)C1 (stereo not drawn)	6.2 µg/mL (≈ 16.3 µM)	6.2 µg/mL (≈ 16.3 µM)	3.1 µg/mL (≈ 8.15 µM)	–	–	–
CCCn1c(C)cnc1C1CN(C(=O)c2ccc([N+](=O)[O-])o2)C1	3.1 µg/mL (≈ 9.74 µM)	3.1 µg/mL (≈ 9.74 µM)	0.8 µg/mL (≈ 2.51 µM)	10.6 ×10³ CFU	2.54	1.15
Cc1cnc(CCNC(=O)c2ccc([N+](=O)[O-])o2)n1C1CCC1	12.5 µg/mL (≈ 39.3 µM)	12.5 µg/mL (≈ 39.3 µM)	12.5 µg/mL (≈ 39.3 µM)	–	–	–
Cc1cnc(CC2CCN(C(=O)c3ccc([N+](=O)[O-])o3)C2)n1CC1CC1 (stereo not drawn)	12.5 µg/mL (≈ 34.9 µM)	6.2 µg/mL (≈ 17.3 µM)	1.6 µg/mL (≈ 4.46 µM)	–	–	–
